Source: PubChem BioAssay
T cruzi inh: blocks replication of Trypanosoma cruzi. inhibition, % (no concentration beside the values). 1.4% of 300,000 active. T. cruzi beta-gal in NIH3T3, luminescence, 90 h. AID 1885;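 active = mean inhibition across valid replicates above about 55%, limit read from the data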;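 note: signal also drops with host cell toxicity which is not excluded here; higher percent means less beta-gal luminescence so fewer parasites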
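Assay system: NIH/3T3 fibroblasts plus reporter T. cruzi. Amount: NIH/3T3 cells, 5,000 per well. Buffer or medium: DMEM, 2% fetal bovine serum. Doses: compound pinned at 50 nL/well, DMSO. Schedule: ≥90 h infection period, 3 h prior cell attachment. Signal: luminescent β-galactosidase signal after 60 min lysis. Read-out: parasite load inhibition, %.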
CSC inhib: cancer stem cell inhibition | cancer stem cell-like cells viability, luminescence | 1.1% of 300,000 active | inhibition, % at 7.5 µM | AID 2717; in the data active = inhibition above about 75%; tested in HMLE shEcad cells
SKKanGAS inh: inhibitors of SKKanGAS S. pyogenes growth in kanamycin (SK-promoter or general growth effect). 1.3% of 300,000 active. AID 1662. inhibition, % at 7.5 µM. BacTiter-Glo, 6 h;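 active = mean replicate score, as percent of positive control median, at least 50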;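 note: strain carries kanamycin resistance gene driven by streptokinase promoter and grows in 40 µg/ml kanamycin; loss of luminescence reflects streptokinase promoter inhibition or plain growth inhibition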
Beta cell apopt: blocks beta cell apoptosis | protection from apoptosis, % (concentration not given with the values) | INS-1E cytokine-induced death, ATP luminescence, 48 h; percent of positive-control rescue, neutral wells zero | AID 435005 | 0.8% of 300,000 active;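 active = Every replicate reaches about 75%, or at least half do and their mean reaches it too, limit read from the data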;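 note: higher means more ATP so stronger rescue from cytokine killing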
Mdm2-MdmX inh: disrupts the human Mdm2-MdmX interaction. O15151+Q00987. SaOS-2 split-luciferase Mdm2/MdmX complementation, luminescence. inhibition, % at 8 µM. 3% of 330,000 active. AID 485346;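 active = inhibition of at least 50% at 8 µM in the primary screen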
Target sequence (O15151 whole entry, looked up): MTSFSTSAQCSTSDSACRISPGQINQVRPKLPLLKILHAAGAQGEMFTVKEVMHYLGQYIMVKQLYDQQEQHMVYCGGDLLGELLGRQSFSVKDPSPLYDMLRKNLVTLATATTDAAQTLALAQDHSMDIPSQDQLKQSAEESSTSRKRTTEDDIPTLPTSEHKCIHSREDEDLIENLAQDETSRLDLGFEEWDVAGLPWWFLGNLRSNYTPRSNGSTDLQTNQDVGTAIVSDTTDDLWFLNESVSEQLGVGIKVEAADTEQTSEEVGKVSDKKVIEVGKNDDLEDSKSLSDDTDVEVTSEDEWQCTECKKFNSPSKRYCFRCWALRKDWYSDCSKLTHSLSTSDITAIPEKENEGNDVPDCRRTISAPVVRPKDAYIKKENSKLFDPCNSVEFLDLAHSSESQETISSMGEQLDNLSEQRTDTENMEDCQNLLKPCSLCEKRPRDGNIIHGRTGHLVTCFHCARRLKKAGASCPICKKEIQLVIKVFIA
Target sequence (Q00987 whole entry, looked up): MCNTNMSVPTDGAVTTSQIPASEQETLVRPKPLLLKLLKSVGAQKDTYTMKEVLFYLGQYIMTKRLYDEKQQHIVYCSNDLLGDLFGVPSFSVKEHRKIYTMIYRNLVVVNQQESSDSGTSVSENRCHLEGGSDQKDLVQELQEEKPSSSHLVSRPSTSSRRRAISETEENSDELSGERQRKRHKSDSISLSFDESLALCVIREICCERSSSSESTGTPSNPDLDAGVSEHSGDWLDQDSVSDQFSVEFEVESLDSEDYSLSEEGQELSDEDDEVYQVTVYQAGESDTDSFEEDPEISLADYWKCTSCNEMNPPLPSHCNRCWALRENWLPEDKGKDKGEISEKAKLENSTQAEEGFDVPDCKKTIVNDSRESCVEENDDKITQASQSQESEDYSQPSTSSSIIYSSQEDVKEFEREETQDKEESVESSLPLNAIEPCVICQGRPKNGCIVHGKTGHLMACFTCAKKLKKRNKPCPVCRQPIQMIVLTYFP
Calb FLC: C. albicans growth modulation with fluconazole; C. albicans CaCi-2 + fluconazole, Alamar Blue growth, 48 h; 0.57% of 300,000 active; AID 1979; growth inhibition, % (no concentration beside the values);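 active = growth inhibition above about 58% in most replicates, limit read from the data, passing the limit was not always enough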;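 note: all wells also contain fluconazole at 8 µg/ml as a sub-toxic cotreatment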
Mdm2-MdmX conf: human Mdm2/MdmX binding inhibition, confirmed; shares compounds with Mdm2-MdmX inh; luminescent assay; inhibition, % at 8 µM; 55% of 10,000 active; in the data active = inhibition above about 40%
Full FLuc ctr: inhibits full-length luciferase, flagging false Mdm2/MdmX hits. SaOS-2 full-length luciferase counterscreen, luminescence. shares compounds with Mdm2-MdmX inh. 77% of 6,200 active. inhibition, % at 8 µM;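 active = mean inhibition at 8 µM reaching about 37%, which flags the compound as non-specific, limit read from the data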;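 note: p53-null SaOS-2 cells with luciferase driven by a doxycycline-inducible promoter; compound on cells about two nights before reading with doxycycline added after day one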
Large screens that a line does not name were inactive (follow-up assays come after a bar, where shown). Rows were chosen to be rich in hits. Some 5.7% of all compounds tested hit in one or more screens of this group.

Cc1c(Cl)cccc1-n1c(SCC(=O)N2CCC(C(=O)O)CC2)nc2ccccc2c1=O	none (no result: Beta cell apopt)
O=S(=O)(Cc1ccccc1)c1cnc2ccccc2n1	Mdm2-MdmX inh 59.2 | Mdm2-MdmX conf inactive
O=C(Nc1ccc(N2CCN(c3ncccc3C(F)(F)F)CC2)nc1)c1cccs1	Mdm2-MdmX inh 65 | Mdm2-MdmX conf inactive
Cc1[nH]c(C)c(S(=O)(=O)N2CCCCC2)c1C(=O)N1CCCCC1	none (no result: Beta cell apopt)
Cn1ccnc1C(=O)c1cc(SCC(=O)NCc2ccccc2)nc2ccccc12	none
N=c1c2c(ncn1CCN1CCOCC1)Oc1cc(O)ccc1C2c1ccccc1 (stereo not given)	none
CC1(C)Cc2c(c(N3CCOCC3)nc3sc4c(NCCN5CCOCC5)nnnc4c23)CS1	none
Cc1cc(C)nc(/N=C(\N)Nc2ccc(OCc3ccccc3)cc2)n1	Mdm2-MdmX inh 54 | Mdm2-MdmX conf inactive
O=C(NC1CCCCC1)c1cc(S(=O)(=O)N2CCCCC2)ccc1N1CCOCC1	none (no result: T cruzi inh, CSC inhib, SKKanGAS inh, Calb FLC)
Nc1cc(=O)[nH]c(SCC(=O)Nc2ccc(N3CCCCC3)cc2)n1	none (no result: T cruzi inh, SKKanGAS inh, Calb FLC)
COC(=O)C1=C(CS(=O)(=O)c2cc(Cl)ccc2OC)NC(=O)NC1c1ccc(O)c(OC)c1 (stereo not given)	none
Cc1ccc(C)c(NC(=O)CCN2CCN(c3ccccc3F)CC2)c1	none
CCOc1cc(/C=C(/C#N)C(=O)Nc2ccc(O)cc2)cc(Br)c1O	Mdm2-MdmX inh 70 | Mdm2-MdmX conf 63 | Full FLuc ctr 86
N#C/C(=N\Nc1cccc([N+](=O)[O-])c1)C(=O)c1ccc(Br)cc1	CSC inhib 102, Beta cell apopt 104, Mdm2-MdmX inh 97, Calb FLC 97 | Mdm2-MdmX conf 89 | Full FLuc ctr inactive
CC1CC(C)CN(CCCNC(=O)C2CCN(c3ncnc4c3sc3cccc(F)c34)CC2)C1 (stereo not given)	Mdm2-MdmX inh 55.8 | Mdm2-MdmX conf inactive | Full FLuc ctr 64.1
COc1ccc(Cl)cc1N(CC(=O)NC1CC1)S(=O)(=O)c1ccc(C)c([N+](=O)[O-])c1	none
COc1ccc(NC(=O)NNC(=O)c2ccc3ccccc3c2)cc1OC	none
O=C(c1ccc(F)cc1)C(CN1CCOCC1)c1ccccc1 (stereo not given)	T cruzi inh 58, Mdm2-MdmX inh 64 (no result: CSC inhib, Beta cell apopt) | Mdm2-MdmX conf 43 | Full FLuc ctr 38
CC(=O)N1CCN(c2ccc(S(C)(=O)=O)cc2[N+](=O)[O-])CC1	none
Cc1ccc2[nH]cc(/C=C/c3cc[n+](C)cc3)c2c1	T cruzi inh 59, Beta cell apopt 121, Mdm2-MdmX inh 72 | Mdm2-MdmX conf 61 | Full FLuc ctr 57
CC(C)C1=CC2=CCC3C(C)(C(=O)O)CCCC3(C)C2CC1 (stereo not given) (tested in a mixture with another compound)	none
CCCCCCCCCn1ccc(=N)cc1	Beta cell apopt 116, Mdm2-MdmX inh 91 | Mdm2-MdmX conf 81 | Full FLuc ctr inactive
CC(=O)Nc1ccccc1/C=C/c1ccc2c(C)ccc(O)c2n1	none
COc1ccc(-c2ccnc(-c3ccncc3)n2)cc1	none (no result: Beta cell apopt)
CC(C)c1nnc(NC(=O)c2nc(S(=O)(=O)Cc3ccc(F)cc3)ncc2Cl)s1	CSC inhib 106, Mdm2-MdmX inh 100 | Mdm2-MdmX conf 57 | Full FLuc ctr 52
Cc1cc(C(=O)COC(=O)c2ccccc2O)c(C)n1Cc1cccs1	Mdm2-MdmX inh 96.9 | Mdm2-MdmX conf 94.2 | Full FLuc ctr inactive
CCn1ncc(/C=N/N=C2\CCC3C4CCc5cc(O)ccc5C4CCC23C)c1C (stereo not given)	Mdm2-MdmX inh 50.7, Calb FLC inconclusive (no result: Beta cell apopt) | Mdm2-MdmX conf inactive
Cc1cccc(C)c1OCC(=O)N/N=C/c1ccc2c(c1)OCO2	Mdm2-MdmX inh 50 | Mdm2-MdmX conf 59 | Full FLuc ctr 56
CC(C)(C)OC(=O)N[C@@H](Cc1ccccc1)c1nnc(S(=O)(=O)Cc2ccccc2)o1	CSC inhib 131, Mdm2-MdmX inh 100 (no result: T cruzi inh, SKKanGAS inh, Calb FLC) | Mdm2-MdmX conf 70 | Full FLuc ctr inactive
c1cc(Nc2cccc3nccnc23)c2nccnc2c1	Mdm2-MdmX inh 61 | Mdm2-MdmX conf 52 | Full FLuc ctr 90
c1ccc(C2=Nn3c(nnc3-c3n[nH]c4c3CCC4)SC2)cc1	Mdm2-MdmX inh 71 (no result: Beta cell apopt) | Mdm2-MdmX conf 51 | Full FLuc ctr 89
COc1ccc(N2CC(O)=C(c3nc(-c4ccc(Br)cc4)cs3)C2=N)cc1	Mdm2-MdmX inh 71 | Mdm2-MdmX conf 54 | Full FLuc ctr 75
O=C(COc1cccc2cccnc12)Nc1nccs1	none
Oc1c(C(c2ccc(Cl)cc2)N2CCCC2)cc(Cl)c2cccnc12 (stereo not given)	T cruzi inh 70.3, CSC inhib 99.3, SKKanGAS inh 79.8, Mdm2-MdmX inh 80.0, Calb FLC 98.5 | Mdm2-MdmX conf 72.5 | Full FLuc ctr inactive
Cc1cc(Oc2ccc(C(C)(C)C)cc2)nc(N2CCOCC2)n1	none
COc1ccc(CN2CCC(C(=O)Nc3ccc(Oc4cccnc4)cc3)CC2)c(C)c1C	Mdm2-MdmX inh 74 | Mdm2-MdmX conf inactive | Full FLuc ctr 53
CCOC(=O)c1ccc(NC(=S)Nc2cccc(C)n2)cc1	none
Nc1ccc(-c2cnc(-c3ccc(N)cc3)nc2)cc1	none
CCCCC(=O)NC(c1ccc(C(C)C)cc1)c1ccc2cccnc2c1O (stereo not given)	SKKanGAS inh 88, Mdm2-MdmX inh 78 (no result: CSC inhib, Beta cell apopt) | Mdm2-MdmX conf 88 | Full FLuc ctr inactive
O=C(Nc1ccc2c(c1)OCO2)Nc1ccc2c(c1)OCO2	none
CC(C)(C)NC(=O)NC(=O)CN1CCN(S(=O)(=O)c2ccc3c(c2)OCCO3)CC1	none
COc1cccc(/C=N/NC(=O)COc2cccc3cccnc23)c1O	none
CN(Cc1ccccc1F)C(=O)c1ccccc1Sc1ccccc1C#N	none
Oc1cccc(C(Nc2nccs2)c2ccc3cccnc3c2O)c1 (stereo not given)	T cruzi inh 92, CSC inhib 110, Beta cell apopt 77, Mdm2-MdmX inh 77, Calb FLC 103 | Mdm2-MdmX conf 81 | Full FLuc ctr inactive
C=CCNC(=S)N/N=C/c1ccc(-c2cc(Cl)ccc2Cl)o1	Mdm2-MdmX inh 68 | Mdm2-MdmX conf inactive
CCN1CCCC1CNC(=O)c1cc2c(-c3cccc(OC)c3)nn(C)c2s1 (stereo not given)	none
Cc1cccc(NC(=O)c2cc3n(n2)C(C(F)(F)F)CC(c2ccc4c(c2)OCO4)N3)c1 (stereo not given)	SKKanGAS inh 50, Mdm2-MdmX inh 51 (no result: Beta cell apopt) | Mdm2-MdmX conf 75 | Full FLuc ctr 47
CC(C)S(=O)(=O)c1csc(NC(=O)Nc2cc(Cl)ccc2Cl)c1Cl	SKKanGAS inh 58, Mdm2-MdmX inh 62 | Mdm2-MdmX conf inactive | Full FLuc ctr 93
Cc1ccc(Cn2nc(C)c(NC(=O)CCCn3nc([N+](=O)[O-])c(Cl)c3C)c2C)cc1	none
Cc1ccc(NC(=S)c2ccncc2)c(C)c1	none
N#Cc1c(N2CCCC(O)C2)nc(N)c2c(N)nc3c(c12)CC(=O)N3C12CC3CC(CC(C3)C1)C2 (stereo not given)	Mdm2-MdmX inh 89.7 | Mdm2-MdmX conf 69.0 | Full FLuc ctr 43.5
